{
  "source": "PubChem BioAssay",
  "note": "Active and inactive are the calls of the source.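 How the source made its calls: active means potentiation averaged over duplicate wells exceeding buffer-only control mean by more than 3 SD; inactive means the rest.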",
  "data": [
    {"target": "Potassium voltage-gated channel subfamily KQT member 1 (Homo sapiens) (UniProt P51787)", "sequence (P51787 whole entry, looked up)": "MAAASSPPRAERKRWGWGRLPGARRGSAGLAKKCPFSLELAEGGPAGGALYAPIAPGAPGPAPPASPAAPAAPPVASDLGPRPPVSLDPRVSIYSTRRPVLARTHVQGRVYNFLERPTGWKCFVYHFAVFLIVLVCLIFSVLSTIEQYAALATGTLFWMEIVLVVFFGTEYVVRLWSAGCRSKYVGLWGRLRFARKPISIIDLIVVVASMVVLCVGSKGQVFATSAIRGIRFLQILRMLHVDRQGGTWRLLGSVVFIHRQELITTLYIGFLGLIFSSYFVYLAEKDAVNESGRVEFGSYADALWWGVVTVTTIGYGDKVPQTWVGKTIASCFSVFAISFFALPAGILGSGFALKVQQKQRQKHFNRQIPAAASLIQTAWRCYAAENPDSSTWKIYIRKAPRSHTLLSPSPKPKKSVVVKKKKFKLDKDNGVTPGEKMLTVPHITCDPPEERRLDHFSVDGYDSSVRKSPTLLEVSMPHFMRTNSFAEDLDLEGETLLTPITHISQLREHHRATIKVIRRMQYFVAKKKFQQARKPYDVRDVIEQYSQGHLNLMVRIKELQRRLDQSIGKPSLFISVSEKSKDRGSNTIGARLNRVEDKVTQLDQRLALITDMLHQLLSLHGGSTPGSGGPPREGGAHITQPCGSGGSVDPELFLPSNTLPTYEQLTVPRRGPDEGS", "assay": "enhancement of KCNQ1 channel thallium flux – FluxOR thallium flux, CHO cells, duplicates, confirmation (AID 493007);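 on outcome: cells depolarized by a potassium plus thallium sulfate stimulus after compound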", "settings": "KCNQ1 cell line, FluxOR thallium flux fluorescence, at 10 µM; active compounds read high, % of reference activator effect, buffer zero", "in_short": "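Material: KCNQ1-expressing CHO cell line; Incubation: FluxOR dye loading 90 min, compound exposure 20 min, room temperature; Detection: FluxOR Tl+ flux fluorescence, 10 s baseline plus 110 s recording; Read-out: percent activation between buffer and R-L3 responses; Control set: buffer-only wells as 0% and R-L3 activator as 100%; Replication: duplicate wells per compound.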", "values": [
      {"smiles": "CN1CCN(C(=O)/C(=C/c2ccccc2)c2ccccc2)CC1", "outcome": "inactive"},
      {"smiles": "CC(OC(=O)CCCNC(=O)c1ccc(Cl)cc1)C(=O)N(C)Cc1ccccc1", "note": "(stereo not given)", "outcome": "inactive"},
      {"smiles": "Cc1ccc2cc(CN(C(=O)c3ccco3)c3ccccc3C)c(=O)[nH]c2c1", "outcome": "inactive"},
      {"smiles": "COc1ccc(C(=O)NC(=S)NNC(=O)c2ccc3ccccc3n2)cc1", "potentiation": "26% (active)"},
      {"smiles": "CC(C)(C)C(=O)NC(=S)NNC(=O)c1ccc(Cl)cc1Cl", "potentiation": "52% (active)"},
      {"smiles": "Fc1ccc2nc(Nc3nc4c(F)cccc4s3)sc2c1", "potentiation": "69.5% (active)"},
      {"smiles": "Clc1ccc(-c2csc(N3CCc4ccccc4C3)n2)cc1", "outcome": "inactive"},
      {"smiles": "CCN(Cc1cc2cc(OC)ccc2[nH]c1=O)C(=O)c1ccncc1", "outcome": "inactive"},
      {"smiles": "Cc1ccc(NC(=S)N/N=C2/CCCCc3ccccc32)cc1", "potentiation": "324% (active)"},
      {"smiles": "Cc1ccc(C(=O)Nc2nc3ccccc3c(=O)s2)cc1", "potentiation": "35.5% (active)"},
      {"smiles": "Cc1cc(C)n(CC(=O)N2CCCC(N3CCN(c4ccccc4C)CC3)C2)n1", "note": "(stereo not given)", "potentiation": "79% (active)"},
      {"smiles": "CN(Cc1cn[nH]c1-c1ccc2c(c1)OCO2)C1CCOCC1", "outcome": "inactive"},
      {"smiles": "COc1ccc(C)cc1NC(=O)C(=O)NNC(=O)c1ccco1", "potentiation": "109% (active)"},
      {"smiles": "CCCOc1ccc(CN(CCC#N)C(=S)NC(=O)c2ccccc2)cc1", "potentiation": "134% (active)"},
      {"smiles": "CC12CCC(C/C1=N\\N=C1\\NC(=O)/C(=C\\c3ccc(Cl)cc3)S1)C2(C)C", "note": "(stereo not given)", "potentiation": "74.5% (active)"},
      {"smiles": "Cc1cc(NC(c2cccnc2)c2c(C)[nH]c3ccccc23)no1", "note": "(stereo not given)", "outcome": "inactive"},
      {"smiles": "CCOc1cc(CNCCCN2CCOCC2)ccc1OCC(=O)NC(C)(C)C", "outcome": "inactive"},
      {"smiles": "Cc1[nH]n(-c2cccc3ccccc23)c(=O)c1/C=N/c1sc2c(c1C#N)CCC2", "potentiation": "122% (active)"},
      {"smiles": "COc1ccc(CN2C(=O)C(O)(CC(=O)c3ccc4c(c3)OCO4)c3ccccc32)cc1OC", "note": "(stereo not given)", "outcome": "inactive"},
      {"smiles": "S=c1nc[nH]c2c1cnn2-c1ccccc1", "potentiation": "29.5% (active)"},
      {"smiles": "COc1ccc(C)cc1N=Nc1ccc(O)c2ncccc12", "outcome": "inactive"},
      {"smiles": "S=c1[nH]nc(-c2ccc(Cl)cc2)n1/N=C/C=C/c1ccco1", "potentiation": "32% (active)"},
      {"smiles": "COc1ccc(NC2=NC3(CCCCC3)N=C(N)N2)cc1", "outcome": "inactive"},
      {"smiles": "Cc1ccccc1N(CC(=O)N/N=C/c1cc(C)n(-c2ccccc2C)c1C)S(C)(=O)=O", "outcome": "inactive"},
      {"smiles": "N#C/C(=C\\c1ccc(-c2ccccc2[N+](=O)[O-])o1)C(=O)Nc1nc(-c2cccs2)cs1", "potentiation": "56% (active)"},
      {"smiles": "CCOc1ccc(N=Nc2ccc(O)c3ncccc23)cc1", "potentiation": "17.5% (active)"},
      {"smiles": "COC(=O)c1c(NC(=S)Nc2ccccc2Cl)sc(C)c1C", "outcome": "inactive"},
      {"smiles": "CN1CCN(C=Nc2nc3ccccc3nc2N2CCCC2)CC1", "outcome": "inactive"},
      {"smiles": "CC1CCN(C(=S)NC(=O)c2ccc(C(C)(C)C)cc2)CC1", "potentiation": "85.5% (active)"},
      {"smiles": "Oc1c(Br)cc(Br)cc1C=Nc1cccc2ncccc12", "outcome": "inactive"},
      {"smiles": "CSc1nc(Nc2ccc(Cl)cc2)c(C#N)c(=O)[nH]1", "outcome": "inactive"},
      {"smiles": "CSc1nc(-c2ccccc2)[nH]c(=S)c1C(C)=O", "potentiation": "138% (active)"},
      {"smiles": "COc1ccccc1C(=O)OCC(=O)Nc1ccc(Cl)cn1", "outcome": "inactive"},
      {"smiles": "O=Cc1c(F)cccc1N1CCCC1", "outcome": "inactive"},
      {"smiles": "CCC(C)c1ccccc1OCCCNC1CCCC1", "note": "(stereo not given)", "outcome": "inactive"},
      {"smiles": "Cc1cccc(C(=O)NC(=S)N2CCc3ccccc3C2)c1", "potentiation": "99% (active)"},
      {"smiles": "O=c1c2cc(Cl)cc(Cl)c2nc2n1CCC2", "outcome": "inactive"},
      {"smiles": "COc1ccc(NS(=O)(=O)c2ccc(N/N=C(\\C)c3ccncc3)c([N+](=O)[O-])c2)cc1", "outcome": "inactive"},
      {"smiles": "CCOc1ccc(CCNC(=O)CSc2nc3ncc(Cl)cc3[nH]2)cc1OCC", "outcome": "inactive"},
      {"smiles": "O=C(CN1CCOCC1)N1CCN(c2nnc(-c3ccccc3)c3ccccc23)CC1", "outcome": "inactive"}
    ]}
  ]
}
